Measurements published in ChEMBL document CHEMBL4819106, “Aminopyrazole based CDK9 PROTAC sensitizes pancreatic cancer cells to venetoclax” (Bioorg Med Chem Lett, 2021).
Active and inactive are the calls of the source. The calls are words filed in the database; no cut-off is given here.

Molecular target: Protein cereblon/Cyclin-dependent kinase 9 (Homo sapiens, UniProt P50750+Q96SW2)
Test: Protac activity at CDK9/CRBN in human HEK293 cells assessed as degradation of CDK9 at 0.01 to 10 uM incubated for 24 hrs by Western blot analysis
Type: cell-based
Details: dose 0.01-10 µM
Summary of the method: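 HEK293 cells were treated with increasing concentrations (0.01–10 μM) for 24 hr. Lysates were analysed by western blot for CDK9 degradation.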

Protein cereblon/Cyclin-dependent kinase 9, sequence (P50750 whole entry, looked up): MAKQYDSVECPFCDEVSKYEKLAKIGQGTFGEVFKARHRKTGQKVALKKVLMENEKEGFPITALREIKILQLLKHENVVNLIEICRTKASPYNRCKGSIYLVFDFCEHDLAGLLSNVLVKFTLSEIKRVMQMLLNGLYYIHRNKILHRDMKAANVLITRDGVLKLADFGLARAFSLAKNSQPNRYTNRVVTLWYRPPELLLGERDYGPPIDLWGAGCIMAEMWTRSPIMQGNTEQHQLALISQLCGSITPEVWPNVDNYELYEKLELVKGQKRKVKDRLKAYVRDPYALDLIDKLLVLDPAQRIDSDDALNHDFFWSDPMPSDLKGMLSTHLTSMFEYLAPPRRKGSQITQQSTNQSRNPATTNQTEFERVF
Protein cereblon/Cyclin-dependent kinase 9, sequence (Q96SW2 whole entry, looked up): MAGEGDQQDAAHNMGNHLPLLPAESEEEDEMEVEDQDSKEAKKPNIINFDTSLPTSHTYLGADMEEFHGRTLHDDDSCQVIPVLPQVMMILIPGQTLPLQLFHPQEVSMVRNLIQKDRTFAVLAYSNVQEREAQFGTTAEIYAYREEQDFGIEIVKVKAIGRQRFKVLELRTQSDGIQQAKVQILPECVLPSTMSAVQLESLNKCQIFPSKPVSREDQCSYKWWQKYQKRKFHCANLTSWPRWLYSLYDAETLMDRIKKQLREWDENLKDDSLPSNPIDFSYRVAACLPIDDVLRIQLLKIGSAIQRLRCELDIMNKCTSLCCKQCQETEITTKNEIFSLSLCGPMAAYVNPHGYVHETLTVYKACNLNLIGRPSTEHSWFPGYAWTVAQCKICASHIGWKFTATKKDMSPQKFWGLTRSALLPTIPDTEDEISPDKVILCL

Row | Compound | Activity
1 | O=C(COCCOCCOCCOc1ccc(CC(=O)Nc2cc(C3CCC3)[nH]n2)cc1)NCCCCNc1cccc2c1C(=O)N(C1CCC(=O)NC1=O)C2=O (stereo not drawn) | inactive
2 | O=C(CCCOc1ccc(CC(=O)Nc2cc(C3CCC3)[nH]n2)cc1)NCCCOCCOCCOCCCNc1cccc2c1C(=O)N(C1CCC(=O)NC1=O)C2=O (stereo not drawn) | inactive
3 | O=C(COc1ccc(CC(=O)Nc2cc(C3CCC3)[nH]n2)cc1)NCCCOCCOCCOCCCNc1cccc2c1C(=O)N(C1CCC(=O)NC1=O)C2=O (stereo not drawn) | inactive
